Measured values published in article PMC5367579 (International Journal of Nanomedicine, 2017).
Ends that are not written are not given here.

Tests used:
[1] = cited from earlier work
INS-1 cells [2] = experiment: Glucose uptake of INS-1 cells; type: cell-based; details: 10 nM SCD/peptides or 210 nM SeNPs/SC, KRBH buffer with 16.7 mM glucose, 20 min
db/db mice [3] = experiment: Acute blood glucose lowering after single intraperitoneal dose in db/db mice; type: in vivo; details: 20 nmol/kg single intraperitoneal dose
How it was run: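 Male 10-week-old db/db mice (type 2 diabetic), six groups of eight, with blood glucose measured before treatment. A single intraperitoneal dose of 20 nmol/kg (dosed by peptide content) was given, diluted in sterile normal saline. Blood glucose was read at 0.5 h, then hourly from 1 to 15 h. Controls were saline (same volume), reference peptides at 20 nmol/kg, and peptide-free nanoparticle carrier at 42.1 μg/kg.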

INS-1 cells [4] = experiment: Insulin receptor beta subunit expression in INS-1 cells; type: cell-based; details: 10 nM SCD/peptides or 210 nM SeNPs/SC, 48 h, Western blot IR-β
db/db mice [5] = experiment: Chronic 12-week daily administration in db/db mice; type: in vivo; details: daily i.p. 12 weeks, 20 nmol/kg (SC 42.1 μg/kg), mean ± SEM, n=8

Substance | half-life of wild PACAP ([1]; abstract, comparator for SCD half-life, ref not given) | half-life ([1]; in vivo) | glucose uptake (INS-1 cells [2]) [mM] | hypoglycemic effect (db/db mice [3]) | insulin receptor expression level vs PBS group (INS-1 cells [4]) [fold] | CHOL (db/db mice [5]) [mmol/L] | Free fatty acid (db/db mice [5]) [mEq/L] | HDL-C (db/db mice [5]) [mmol/L] | LDL-C (db/db mice [5]) [mmol/L] | TG (db/db mice [5]) [mmol/L] | Water consumption (db/db mice [5]) [g/day] | Whole white fat (db/db mice [5]) [g]
pituitary adenylate cyclase activating peptide [PACAP] | ~ 5 min | – | – | – | – | – | – | – | – | – | – | –
HSDAVFTDNYTRLRKQVAAKKYLQSIKNKRY-NH2 (C-terminus assumed) [BAY55-9837] | – | ~ 5 min | 1.44 | momentary hypoglycemic effect within 30 min | 1.25 | 2.55 ± 0.25 | 1.30±0.19 | 1.46 ± 0.20 | 0.63 ± 0.12 | 1.93 ± 0.14 | 27.2 ± 1.90 | 15.3 ± 1.28
